Results as given in ChEMBL document CHEMBL2010803, “Novel NSAID 1-acyl-4-cycloalkyl/arylsemicarbazides and 1-acyl-5-benzyloxy/hydroxy carbamoylcarbazides as potential anticancer agents and antioxidants” (Eur J Med Chem, 2012).
Active and inactive are the calls of the source. The rule behind the calls is not given here.

Columns and labels:
Coxsackievirus B4 [1] = test: Antiviral activity against Coxsackievirus B4 infected in african green monkey Vero cells assessed as inhibition of virus-induced cytopathic effect at 0.32 to 100 uM; assay type: functional, organism-based
How it was run: (§1)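 Confluent cell cultures were infected with 100 CCID50 of virus in the presence of test compound at 100, 40, 8, 1.6 and 0.32 μM. Cytopathic effect was scored once it was complete in untreated infected controls.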

[2] = system: Vesicular stomatitis virus; test: Antiviral activity against Vesicular stomatitis virus infected in human cervix carcinoma cells assessed as inhibition of virus-induced cytopathic effect at 0.32 to 100 uM; assay type: functional, organism-based
How it was run: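 Confluent human cervix carcinoma (HeLa) cultures received 100 CCID50 of VSV together with the compound at 100, 40, 8, 1.6 or 0.32 μM. Cytopathicity was read at the point of full CPE in infected, untreated control wells.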

[3] = Antioxidant activity assessed as inhibition of AAPH-induced linoleic acid lipid peroxidation by measuring conjugated diene hydroperoxide level; assay type: functional; set-up: concentration or dose not given beside the values; settings: dose or concentration not given here
How it was run: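 Linoleic acid sodium salt (10 μL of 16 mM) in 0.05 M phosphate buffer pH 7.4 at 37 °C. Oxidation started under air with 50 μL of 40 mM AAPH. Conjugated diene hydroperoxide formation followed as absorbance rise at 234 nm; control contains the same DMSO level. At least triplicate.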

Coxsackievirus B4 [4] = test: Antiviral activity against Coxsackievirus B4 infected in human cervix carcinoma cells assessed as inhibition of virus-induced cytopathic effect at 0.32 to 100 uM; assay type: functional, organism-based; how it was run: as §1
HCT-116 = test: Cytostatic activity against human HCT116 cells after 72 hrs by MTT assay; assay type: functional, cell-based; settings: HCT-116, 72 h
How it was run: (§2)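 Monolayers in DMEM with 10% FBS, 2 mM L-glutamine and penicillin/streptomycin, 37 °C, 5% CO2. Seeded at 1–3 × 10^4 cells/ml, then compound added in tenfold dilutions (10⁻⁸–10⁻⁴ M) for 72 h. MTT read at 570 nm; percent growth taken against time-zero and untreated controls. IC50 by linear regression; quadruplicate, at least two experiments.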

[5] = system: Human immunodeficiency virus 1; test: Antiviral activity against HIV1 3B infected in human CEM cells assessed as inhibition of virus-induced CEM giant cell formation at 0.32 to 100 uM after 4 days; assay type: functional, organism-based; settings: CCRF-CEM
How it was run: (§3)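 CEM cells (~3 × 10^5 cells/cm³) exposed to 100 CCID50/ml of virus and seeded into wells holding compound dilutions. Incubated 4 days at 37 °C, then giant cell formation examined microscopically.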

Influenza A virus [6] = test: Antiviral activity against Influenza A virus H3N2 infected in MDCK cells assessed as inhibition of virus-induced cytopathic effect at 0.32 to 100 uM; assay type: functional, organism-based
How it was run: (§4)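 Confluent MDCK monolayers were infected in the presence of the compound at 100, 40, 8, 1.6 and 0.32 μM. Viral cytopathicity was scored once it was complete in untreated infected control cultures.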

[7] = system: Respiratory syncytial virus; test: Antiviral activity against RSV infected in human cervix carcinoma cells assessed as inhibition of virus-induced cytopathic effect at 0.32 to 100 uM; assay type: functional, organism-based; how it was run: as §1
Human alphaherpesvirus 1 = test: Antiviral activity against HSV1 KOS infected in human lung fibroblast assessed as inhibition of virus-induced cytopathic effect at 0.32 to 100 uM; assay type: functional, organism-based; how it was run: as §1
Sindbis virus = test: Antiviral activity against Sindbis virus infected in african green monkey Vero cells assessed as inhibition of virus-induced cytopathic effect at 0.32 to 100 uM; assay type: functional, organism-based; how it was run: as §1
[8] = system: Radical scavenging activity; test: Antioxidant activity assessed as DPPH free radical scavenging activity at 100 uM after 20 mins by spectrophotometric analysis; assay type: functional
How it was run: (§5)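 0.05 mM DPPH in absolute ethanol mixed with an equal volume of compound in DMSO (final 100 μM). Shaken and left 20 or 60 min, then absorbance read at 517 nm and percent activity calculated. Three replicates, averaged.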

[9] = system: Human immunodeficiency virus 2; test: Antiviral activity against HIV2 ROD infected in human CEM cells assessed as inhibition of virus-induced CEM giant cell formation at 0.32 to 100 uM after 4 days; assay type: functional, organism-based; settings: ISOLATE ROD, CCRF-CEM; how it was run: as §3
MCF7 = test: Cytostatic activity against human MCF7 cells after 72 hrs by MTT assay; assay type: functional, cell-based; settings: MCF7, 72 h; how it was run: as §2
Punta Toro virus = test: Antiviral activity against Punta Toro virus infected in african green monkey Vero cells assessed as inhibition of virus-induced cytopathic effect at 0.32 to 100 uM; assay type: functional, organism-based; how it was run: as §1
Human respirovirus 3 = test: Antiviral activity against Parainfluenza virus 3 infected in african green monkey Vero cells assessed as inhibition of virus-induced cytopathic effect at 0.32 to 100 uM; assay type: functional, organism-based; how it was run: as §1
[10] = system: Vesicular stomatitis virus; test: Antiviral activity against VSV infected in human lung fibroblast assessed as inhibition of virus-induced cytopathic effect at 0.32 to 100 uM; assay type: functional, organism-based
NCI-H460 = test: Cytostatic activity against human NCI-H460 cells after 72 hrs by MTT assay; assay type: functional, cell-based; settings: NCI-H460, 72 h; how it was run: as §2
HeLa = test: Cytostatic activity against human HeLa cells after 3 days by coulter counter analysis; assay type: functional, cell-based; settings: 72 h
How it was run: (§6)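 300,000–500,000 cells/ml mixed 1:1 with compound dilutions and incubated at 37 °C for 2 days (L1210) or 3 days (CEM, HeLa). Cell number counted with a Coulter counter; HeLa trypsinized before counting.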

Glycine max = test: Inhibition of soybean LOX assessed as conversion of sodium linoleate to 13- hydroperoxylinoleic acid at 100 uM
[11] = system: Mammalian orthoreovirus 1; test: Antiviral activity against Reovirus-1 infected in african green monkey Vero cells assessed as inhibition of virus-induced cytopathic effect at 0.32 to 100 uM; assay type: functional, organism-based; how it was run: as §1
L1210 = test: Cytostatic activity against mouse L1210 cells after 2 days by coulter counter analysis; assay type: functional, cell-based; settings: L1210, 48 h; how it was run: as §6
Influenza A virus [12] = test: Antiviral activity against Influenza A virus H1N1 infected in MDCK cells assessed as inhibition of virus-induced cytopathic effect at 0.32 to 100 uM; assay type: functional, organism-based; how it was run: as §4
[13] = system: Radical scavenging activity; test: Antioxidant activity assessed as DPPH free radical scavenging activity at 100 uM after 60 mins by spectrophotometric analysis; assay type: functional; how it was run: as §5
CCRF-CEM = test: Cytostatic activity against human CEM cells after 3 days by coulter counter analysis; assay type: functional, cell-based; settings: 72 h; how it was run: as §6
Influenza B virus = test: Antiviral activity against Influenza B virus infected in MDCK cells assessed as inhibition of virus-induced cytopathic effect at 0.32 to 100 uM; assay type: functional, organism-based; how it was run: as §4
Feline coronavirus = test: Antiviral activity against Feline coronavirus infected in feline CRFK cells assessed as inhibition of virus-induced cytopathic effect at 0.32 to 100 uM; assay type: functional, organism-based; how it was run: as §1
Human alphaherpesvirus 2 = test: Antiviral activity against HSV2 G infected in human lung fibroblast assessed as inhibition of virus-induced cytopathic effect at 0.32 to 100 uM; assay type: functional, organism-based; settings: strain G; how it was run: as §1
Felid alphaherpesvirus 1 = test: Antiviral activity against Feline herpesvirus infected in feline CRFK cells assessed as inhibition of virus-induced cytopathic effect at 0.32 to 100 uM; assay type: functional, organism-based; how it was run: as §1
Vaccinia virus = test: Antiviral activity against Vaccinia virus infected in human lung fibroblast assessed as inhibition of virus-induced cytopathic effect at 0.32 to 100 uM; assay type: functional, organism-based; settings: Orthopoxvirus vaccinia

Compound	inhibition (Coxsackievirus B4 [1])	inhibition [2]	inhibition [3] [%]	inhibition (Coxsackievirus B4 [4])	IC50 (HCT-116) [µM]	inhibition [5]	inhibition (Influenza A virus [6])	inhibition [7]	inhibition (Human alphaherpesvirus 1)	inhibition (Sindbis virus)	Activity [8]	inhibition [9]	IC50 (MCF7) [µM]	inhibition (Punta Toro virus)	inhibition (Human respirovirus 3)	inhibition [10]	IC50 (NCI-H460) [µM]	IC50 (HeLa) [µM]	inhibition (Glycine max)	inhibition [11]	other results
CC(C(=O)NNC(=O)NO)c1cccc(Oc2ccccc2)c1 (configuration not stated)	inactive	inactive	22	inactive	> 100	inactive	inactive	inactive	inactive	inactive	39%	inactive	> 100	inactive	inactive	inactive	> 100	≥ 250	3%	inactive	IC50 (L1210): 125 µM; inhibition (Influenza A virus [12]): inactive; Activity [13]: 66%; IC50 (CCRF-CEM): 183 µM; inhibition (Influenza B virus): inactive; inhibition (Feline coronavirus): inactive; inhibition (Human alphaherpesvirus 2): inactive; inhibition (Felid alphaherpesvirus 1): inactive; inhibition (Vaccinia virus): inactive
CC(C)Cc1ccc(C(C)C(=O)NNC(=O)NOCc2ccccc2)cc1 (configuration not stated)	inactive	inactive	100	inactive	76	inactive	inactive	inactive	inactive	inactive	inactive	inactive	50	inactive	inactive	inactive	> 100	178	inactive	inactive	IC50 (L1210): 192 µM; inhibition (Influenza A virus [12]): inactive; Activity [13]: inactive; IC50 (CCRF-CEM): ≥ 250 µM; inhibition (Influenza B virus): inactive; inhibition (Feline coronavirus): inactive; inhibition (Human alphaherpesvirus 2): inactive; inhibition (Felid alphaherpesvirus 1): inactive; inhibition (Vaccinia virus): inactive
CC(C(=O)NNC(=O)NNC(=O)NO)c1cccc(Cc2ccccc2)c1 (configuration not stated)	inactive	inactive	28	inactive	> 100	inactive	inactive	inactive	inactive	inactive	28%	inactive	> 100	inactive	inactive	inactive	> 100	≥ 250	1%	inactive	IC50 (L1210): > 250 µM; inhibition (Influenza A virus [12]): inactive; Activity [13]: 53%; IC50 (CCRF-CEM): > 250 µM; inhibition (Influenza B virus): inactive; inhibition (Feline coronavirus): inactive; inhibition (Human alphaherpesvirus 2): inactive; inhibition (Felid alphaherpesvirus 1): inactive; inhibition (Vaccinia virus): inactive
